Measured values reported in ChEMBL document CHEMBL1156208, “Novel DNA-peptide interaction networks” (Bioorg Med Chem, 2010).
Calls of active or inactive are those of the source. The rule behind the calls is not given here. Starred links: 1 amine or outer side, 2 acyl side, 3 side chain; linkers in the order of their positions; H or OH if unused. Non-standard residues stand in square brackets, D forms with d. Residues, ends and D or L forms follow the SMILES beside them. X1 = Cn1cc(N[*:1])cc1C(=O)[*:2]

Legend:
Type in all cases: nucleic-acid assay
Nucleic Acid [1] = test: Binding affinity to 5^-TTTCACA-3^ sequence of [32P] labeled DNA at 2 uM after 120 mins by DNase1 foot printing
Outline: (§1)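 5'-32P-labeled PCR duplexes (158-mer upper strand, 135-mer lower strand) were equilibrated with varying peptide concentrations in 5 mM sodium cacodylate, pH 6.5, at room temperature for 120 min. DNase I (final 0.009 unit/mL, limited to <30% digestion) was added for 10 min at 37 °C. Products were resolved on denaturing 8% polyacrylamide/8 M urea gels and band volumes integrated to give fractional saturation. Apparent K was taken as the peptide concentration at 50% saturation. Hill coefficient came from the slope of a least-squares Hill plot using at least six points.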

Nucleic Acid [2] = test: Binding affinity to 13-mer DNA duplex U4A-L4T assessed as conformational change after 60 mins by circular dichroism
Outline: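 CD spectra were recorded at 37 °C after 60 min incubation. Difference spectra were obtained by subtracting the duplex-alone and peptide-alone contributions.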

Nucleic Acid [3] = test: Binding affinity to 5^-ATTTTCTCC-3^ sequence of [32P] labeled DNA at 2 uM after 120 mins by DNase1 foot printing; outline: as §1
Nucleic Acid [4] = test: Binding affinity to 5^-TTTTCTCC-3^ sequence of [32P] labeled DNA at 2 uM after 120 mins by DNase1 foot printing; outline: as §1
Nucleic Acid [5] = test: Binding affinity to 5^-GGAGAAAATACC-3^ sequence of [32P] labeled DNA at 2 uM after 120 mins by DNase1 foot printing; outline: as §1
Nucleic Acid [6] = test: Binding affinity to 5^-TTTC-3^ sequence of [32P] labeled DNA at 2 uM after 120 mins by DNase1 foot printing; outline: as §1
Nucleic Acid [7] = test: Binding affinity to 5^-TTTTCTC-3^ sequence of [32P] labeled DNA at 2 uM after 120 mins by DNase1 foot printing; outline: as §1
Nucleic Acid [8] = test: Binding affinity to 5^-GAGAAAATACC-3^ sequence of [32P] labeled DNA at 2 uM after 120 mins by DNase1 foot printing; outline: as §1

Row | Ka (Nucleic Acid [1]) | Activity (Nucleic Acid [2]) | Ka (Nucleic Acid [3]) | Ka (Nucleic Acid [4]) | Ka (Nucleic Acid [5]) | Ka (Nucleic Acid [6]) | Ka (Nucleic Acid [7]) | Ka (Nucleic Acid [8]) | SMILES
1 | 8.4e+06 M⁻¹ | Active | 9.7e+06 M⁻¹ |  |  |  |  |  | Cn1cc(NC(=O)c2cc(NC(=O)[C@H](CCCCN)NC(=O)[C@H](CCCNC(=N)N)NC(=O)[C@@H]3CCCN3C(=O)[C@@H](N)Cc3cnc[nH]3)cn2C)cc1C(=O)Nc1cc(C(=O)Nc2cc(C(=O)N[C@@H](CCCNC(=N)N)C(N)=O)n(C)c2)n(C)c1
2 |  | Active |  | 3.6e+06 M⁻¹ | 4.7e+06 M⁻¹ | 1.4e+06 M⁻¹ |  |  | Cn1cc(NC(=O)c2cc(NC(=O)C(CCCCN)NC(=O)[C@H](CCCNC(=N)N)NC(=O)[C@@H]3C[C@@H](O)CN3C(=O)[C@@H](N)Cc3cnc[nH]3)cn2C)cc1C(=O)Nc1cc(C(=O)Nc2cc(C(=O)N[C@@H](CCCCN)C(=O)N[C@@H](CCCNC(=N)N)C(N)=O)n(C)c2)n(C)c1 (single isomer, unassigned)
3 |  | Dose-dependent effect |  |  |  |  | 3.4e+06 M⁻¹ | 2.7e+06 M⁻¹ | Cn1cc(NC(=O)c2cc(NC(=O)[C@H](CCCCN)NC(=O)[C@H](CCCNC(=N)N)NC(=O)[C@@H]3CCCN3C(=O)[C@@H](N)Cc3cnc[nH]3)cn2C)cc1C(=O)Nc1cc(C(=O)Nc2cc(C(=O)N[C@@H](CCCCN)C(=O)N[C@@H](CCCNC(=N)N)C(N)=O)n(C)c2)n(C)c1 (H-HPRK[X1][X1][X1][X1]KR-NH2)
